Our source for the inhibition of growth and IC50 values is ChEMBL document CHEMBL4340510, “Design, synthesis, and biological evaluation of truncated deguelin derivatives as Hsp90 inhibitors” (Eur J Med Chem, 2019).

The subject of test [1] is NCI-H1299. The experiment in a line: Antiproliferative activity against human NCI-H1299 cells assessed as inhibition of cell growth at 10 uM after 72 hrs by MTT assay relative to control. The note with it: NCI-H1299, 72 h, read-out: GI. The test is classed as functional. In a few lines:
(§1)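 Cells in RPMI 1640 are seeded at 4,000 cells/well and held 24 h at 37 °C, 5% CO2. Medium is replaced with compound-containing medium (DMSO ≤0.25%) for 72 h at 37 °C. MTT read-out by absorbance at 570 nm. Quadruplicate wells, repeated three times; values are means of three independent experiments.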

Test [2] deals with NCI-H1299. Put plainly: Antiproliferative activity against human NCI-H1299 cells assessed as inhibition of cell growth at 1 uM after 72 hrs by MTT assay relative to control. The test is classed as functional. The note with it: NCI-H1299, 72 h, read-out: GI. A digest of the protocol: as §1
(Tetrazolium assays rely on reduction of a dye to a coloured formazan, in cell work by metabolically active cells.)

Test [3] concerns NCI-H1299. The experiment in a line: Antiproliferative activity against human NCI-H1299 cells assessed as inhibition of cell growth at 0.1 uM after 72 hrs by MTT assay relative to control. The class given is functional. The note with it: NCI-H1299, 72 h, read-out: GI. A digest of the protocol: as §1
The test system of another test is A549. Put plainly: Antiproliferative activity against human A549 cells after 72 hrs by MTT assay. The class given is functional, cell-based. The note with it: A549, 72 h. In a few lines: as §1
Test [4] has as its target Heat shock protein HSP 90-alpha (Homo sapiens, UniProt P07900). The experiment in a line: Inhibition of FITC-geldanamycin binding to recombinant human full-length C-terminal His-tagged HSP90alpha […] (1 to 732 residues) expressed in Escherichia coli after 1 hr by fluorescence polarization assay. Background: Fluorescence polarisation rises when a labelled molecule tumbles more slowly, as on binding a larger partner.

The next test relates to MCF7. Put plainly: Antiproliferative activity against human MCF7 cells after 72 hrs by MTT assay. The test is classed as functional, cell-based. The note with it: MCF7, 72 h. In a few lines:
as §1

The test system of test [5] is NCI-H1299. The experiment in a line: Antiproliferative activity against human NCI-H1299 cells after 72 hrs by MTT assay. The test is classed as functional, cell-based. The following applies: NCI-H1299, 72 h. In a few lines:
as §1

The structures appear in SMILES notation.

`COc1ccc(CCC(=O)c2ccc3c(c2O)C=CC(C)(C)O3)cc1OC`: the inhibition of growth at 10 µM in the test with NCI-H1299 [1] is 30.1%. In addition, the inhibition of growth at 1 µM with NCI-H1299 [2] was 8.5%. The inhibition of growth at 0.1 µM in the test on NCI-H1299 [3] came out at 3.6%.
For `COc1c(C(=O)Cc2ccc3c(c2)OCCO3)ccc2c1C=CC(C)(C)O2` the same measures were 28.1%, 6.5% and 3.5%.
The like results for `CC1(C)C=Cc2c(ccc(C(=O)Cc3ccc(Cl)c(Cl)c3)c2O)O1` were, in that order, 11.5%, 9.1% and 8.3%.
`COc1ccc(C(C)C(=O)c2ccc3c(c2OC)C=CC(C)(C)O3)cc1` (stereo not drawn): the inhibition of growth at 10 µM in the test with NCI-H1299 [1] was 13.3%. Also, in the test on NCI-H1299 [2], the inhibition of growth at 1 µM turned out to be 10.8%. Moreover, the inhibition of growth at 0.1 µM with NCI-H1299 [3] was found to be 7.1%.
The like results for `COc1ccc(/C=C/c2ccc3c(c2OC)C=CC(C)(C)O3)cc1OC` were, in that order, 14.4%, 8.6% and 5.2%.
The like results for `COc1ccc(CC(=O)c2ccc3c(c2OC(C)=O)C=CC(C)(C)O3)cc1OC` were, in that order, 19.5%, 6.2% and 4.1%.
The IC50 is the concentration that inhibits the measured activity by half. With `COc1ccc(CC(=O)c2ccc3c(c2OC)C=CC(C)(C)O3)cc1OC`, the concentration for half-maximal inhibition (IC50) in the test on A549 was found to be 6 µM; in test [4] it was 90 nM; in the test on MCF7, 6.88 µM; in the test with NCI-H1299 [5] it was 11.8 µM. Besides, the inhibition of growth at 10 µM in the test on NCI-H1299 [1] came out at 47.3%. In addition, the inhibition of growth at 1 µM in the test on NCI-H1299 [2] was found to be 10.7%. The inhibition of growth at 0.1 µM with NCI-H1299 [3] was determined as 5.1%.
Regarding `COc1ccc(OC)c(CC(=O)c2ccc3c(c2OC)C=CC(C)(C)O3)c1`, the inhibition of growth at 10 µM in the test on NCI-H1299 [1] was determined as 38.2%. Moreover, in the test with NCI-H1299 [2], the inhibition of growth at 1 µM came to 10.4%. In the test with NCI-H1299 [3], the inhibition of growth at 0.1 µM is 4.7%.
The like results for `CC1(C)C=Cc2c(ccc(C(=O)Cc3ccccc3)c2O)O1` were, in that order, 15.1%, 7.8% and 3.9%.
As for `COc1ccc(CC(=O)c2ccc3c(c2OC)CCC(C)(C)O3)cc1OC`, the IC50 with A549 is 7.2 µM; in test [4], 150 nM; with MCF7, 7.86 µM; in the test on NCI-H1299 [5], 12.6 µM. The inhibition of growth at 10 µM in the test with NCI-H1299 [1] was 49.3%. Also, the inhibition of growth at 1 µM in the test on NCI-H1299 [2] was 12.4%. The inhibition of growth at 0.1 µM in the test with NCI-H1299 [3] was found to be 7.2%.
As to `COc1cc(CC(=O)c2ccc3c(c2OC)CCC(C)(C)O3)cc(OC)c1OC`, the IC50 in the test on A549 stood at 5.33 µM; in test [4], 280 nM; in the test with MCF7, 5.22 µM; in the test with NCI-H1299 [5], 5.72 µM. Besides, the inhibition of growth at 10 µM in the test on NCI-H1299 [1] was determined as 67.5%. In addition, the inhibition of growth at 1 µM in the test on NCI-H1299 [2] amounted to 30.6%. The inhibition of growth at 0.1 µM in the test on NCI-H1299 [3] was 11%.
Take `COc1c(C(=O)C(C)c2ccccc2)ccc2c1C=CC(C)(C)O2` (stereo not drawn): in the test on NCI-H1299 [1], the inhibition of growth at 10 µM was 15.5%. The inhibition of growth at 1 µM in the test on NCI-H1299 [2] is 6.5%. Further, in the test on NCI-H1299 [3], the inhibition of growth at 0.1 µM is 4.5%.
For `COc1cc(/C=C/C(=O)c2ccc3c(c2O)C=CC(C)(C)O3)cc(OC)c1OC`, in the test with NCI-H1299 [1], the inhibition of growth at 10 µM is 12.3%. Besides, the inhibition of growth at 1 µM with NCI-H1299 [2] is 8.7%. In addition, the inhibition of growth at 0.1 µM in the test on NCI-H1299 [3] worked out at 3.8%.
For `COc1ccc(CC(=O)c2ccc3c(c2OC)C=CC(C)(C)O3)cc1` the same measures were 10.6%, 7.3% and 3.6%.
For the molecule `CC(C)c1cc(C(=O)N2Cc3ccc(CN4CCN(C)CC4)cc3C2)c(O)cc1O` [ONALESPIB], the IC50 with A549 worked out at 0.44 µM; in test [4] it was 20 nM; with MCF7 it was 0.29 µM; in the test with NCI-H1299 [5] it was 0.37 µM. In the test with NCI-H1299 [1], the inhibition of growth at 10 µM was 95.7%. Besides, in the test on NCI-H1299 [2], the inhibition of growth at 1 µM was found to be 96.8%. The inhibition of growth at 0.1 µM with NCI-H1299 [3] came out at 94.8%.
As for `COc1ccc(CC(O)c2ccc3c(c2OC)C=CC(C)(C)O3)cc1OC` (stereo not drawn), the inhibition of growth at 10 µM in the test on NCI-H1299 [1] amounted to 19.8%. For the same molecule, the inhibition of growth at 1 µM with NCI-H1299 [2] came out at 10.8%. The inhibition of growth at 0.1 µM with NCI-H1299 [3] was 6.5%.
As for `COc1cc2c(cc1OC)[C@@H]1C(=O)c3ccc4c(c3O[C@@H]1CO2)C=CC(C)(C)O4` [DEGUELIN], the IC50 in the test on A549 is 6.05 µM; in test [4], 1630 nM; with MCF7, 8.17 µM; in the test with NCI-H1299 [5], 5.67 µM. Further, the inhibition of growth at 10 µM in the test with NCI-H1299 [1] came to 65.3%. In addition, the inhibition of growth at 1 µM in the test on NCI-H1299 [2] is 28.5%. The inhibition of growth at 0.1 µM in the test with NCI-H1299 [3] is 9.9%.
Regarding `COc1cc(CC(=O)c2ccc3c(c2O)C=CC(C)(C)O3)cc(OC)c1OC`, the IC50 in the test with A549 came to 13.1 µM; in test [4] it was 430 nM; in the test with MCF7, 11.2 µM; with NCI-H1299 [5], 12 µM. Moreover, in the test on NCI-H1299 [1], the inhibition of growth at 10 µM was 49%. In the test with NCI-H1299 [2], the inhibition of growth at 1 µM was 19.7%. Also, in the test with NCI-H1299 [3], the inhibition of growth at 0.1 µM stood at 9.7%.
For the molecule `COc1ccc(C(Cc2ccccc2)C(=O)c2ccc3c(c2OCc2ccccc2)C=CC(C)(C)O3)cc1OC` (stereo not drawn), the inhibition of growth at 10 µM in the test on NCI-H1299 [1] came to 9.9%. The inhibition of growth at 1 µM in the test on NCI-H1299 [2] was 2.5%. For the same molecule, in the test with NCI-H1299 [3], the inhibition of growth at 0.1 µM amounted to 2.1%.
For `COc1c(C(=O)Cc2ccccc2)ccc2c1C=CC(C)(C)O2` the same measures were 11.3%, 9.3% and 5.6%.
On to `COc1ccc(CC(=O)c2ccc3c(c2O)C=CC(C)(C)O3)cc1OC`, for which the inhibition of growth at 10 µM in the test on NCI-H1299 [1] was 45.3%. Besides, the inhibition of growth at 1 µM in the test with NCI-H1299 [2] turned out to be 8.2%. For the same molecule, in the test with NCI-H1299 [3], the inhibition of growth at 0.1 µM came to 4.8%.
The like results for `COc1ccc(CC(=O)c2ccc3c(c2O)C=CC(C)(C)O3)cc1` were, in that order, 16.1%, 7.1% and 6.1%.
In the case of `COc1ccc(/C=C/C(=O)c2ccc3c(c2O)C=CC(C)(C)O3)cc1OC`, the inhibition of growth at 10 µM with NCI-H1299 [1] is 10.7%. For the same molecule, the inhibition of growth at 1 µM in the test on NCI-H1299 [2] was found to be 6.4%. The inhibition of growth at 0.1 µM in the test on NCI-H1299 [3] is 5.3%.
On to `COc1cc(CC(=O)c2ccc3c(c2OC)C=CC(C)(C)O3)cc(OC)c1`, for which the inhibition of growth at 10 µM in the test with NCI-H1299 [1] turned out to be 40.1%. In addition, the inhibition of growth at 1 µM in the test with NCI-H1299 [2] is 10.2%. The inhibition of growth at 0.1 µM in the test on NCI-H1299 [3] was 7.1%.
In the case of `COc1cc(CC(=O)c2ccc3c(c2OC)C=CC(C)(C)O3)cc(OC)c1OC`, the IC50 worked out at 6.15 µM with A549, 630 nM in test [4], 5.08 µM in the test with MCF7 and 7.2 µM with NCI-H1299 [5]. Further, the inhibition of growth at 10 µM in the test on NCI-H1299 [1] was 58.3%. The inhibition of growth at 1 µM with NCI-H1299 [2] was 27.4%. In addition, the inhibition of growth at 0.1 µM in the test with NCI-H1299 [3] amounted to 9.6%.
